Only some compounds are listed: those with a hit (about 4% of all), similar ones and a draw of the others.
WT yeast gro inh: growth inhibition of WT yeast, mitochondrial fusion screen | mitochondrial fusion phenotypic screen, WT strain | inhibition, % at 10 µM | 190,000 tested, 2.1% active | AID 1362; in the data active = inhibition above about 58%; tested in S. cerevisiae
Pf gametocyte: kills late stage P. falciparum gametocytes; AID 743093; P. falciparum stage V gametocytes, ATP luminescence, 24 h; 150,000 tested, 0.065% active; inhibition, % at 10.9 µM;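 active = inhibition above the mean plus 3 SD of compounds within the control limits, set per campaign, cut at about 38% in these data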
b-catenin transl: alters nuclear translocation of beta-catenin in HeLa cells | immunofluorescence imaging | nuclear translocation activity, % at 5 µM | 190,000 tested, 0.3% active | AID 1665;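 active = nuclear translocation activity above 50% at 5 µM, with a well cell count of 50 or more; inconclusive = wells under 50 cells across six images, flagged as toxic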;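 also: per-cell ratio of nuclear to cytoplasmic median beta-catenin stain intensity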
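assay system = human HeLa cells, endogenous beta-catenin | times = compound treatment 24 h, 37°C, 5% CO2 | detection = Anti-beta-catenin immunofluorescence on PFA-fixed, Triton-permeabilized cells, DAPI nuclei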
MT stabilizer: microtubule stabilization, imaging screen | HeLa tubulin immunostaining HCS, 24 h; share of cells brighter than vehicle mean+2SD | 200,000 tested, 0.83% active | % tubulin-high responders, % at 10 µM;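 active = plate Z-score above 3 for both tubulin-high and condensed-nucleus cell shares, with cell loss under 80%, at 10 µM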;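 also: anti alpha tubulin signal scored within the nucleus-defined area of each cell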
KCC2 mod: modulators of human KCC2 chloride dependent transport. 190,000 tested, 2.2% active. B-score of Tl+ flux slope (higher = more flux/activation; lower = inhibition) at 10 µM. KCC2 cells, thallium flux FluoZin-2 fluorescence. Q9H2X9;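 active = thallium flux slope and its plate-corrected score both differing from the plate sample mean at a set confidence after two filtering rounds, in either direction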;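 also: slope of fluorescence scaled to starting intensity during 10 to 20 s after thallium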
Target sequence (Q9H2X9 whole entry, looked up): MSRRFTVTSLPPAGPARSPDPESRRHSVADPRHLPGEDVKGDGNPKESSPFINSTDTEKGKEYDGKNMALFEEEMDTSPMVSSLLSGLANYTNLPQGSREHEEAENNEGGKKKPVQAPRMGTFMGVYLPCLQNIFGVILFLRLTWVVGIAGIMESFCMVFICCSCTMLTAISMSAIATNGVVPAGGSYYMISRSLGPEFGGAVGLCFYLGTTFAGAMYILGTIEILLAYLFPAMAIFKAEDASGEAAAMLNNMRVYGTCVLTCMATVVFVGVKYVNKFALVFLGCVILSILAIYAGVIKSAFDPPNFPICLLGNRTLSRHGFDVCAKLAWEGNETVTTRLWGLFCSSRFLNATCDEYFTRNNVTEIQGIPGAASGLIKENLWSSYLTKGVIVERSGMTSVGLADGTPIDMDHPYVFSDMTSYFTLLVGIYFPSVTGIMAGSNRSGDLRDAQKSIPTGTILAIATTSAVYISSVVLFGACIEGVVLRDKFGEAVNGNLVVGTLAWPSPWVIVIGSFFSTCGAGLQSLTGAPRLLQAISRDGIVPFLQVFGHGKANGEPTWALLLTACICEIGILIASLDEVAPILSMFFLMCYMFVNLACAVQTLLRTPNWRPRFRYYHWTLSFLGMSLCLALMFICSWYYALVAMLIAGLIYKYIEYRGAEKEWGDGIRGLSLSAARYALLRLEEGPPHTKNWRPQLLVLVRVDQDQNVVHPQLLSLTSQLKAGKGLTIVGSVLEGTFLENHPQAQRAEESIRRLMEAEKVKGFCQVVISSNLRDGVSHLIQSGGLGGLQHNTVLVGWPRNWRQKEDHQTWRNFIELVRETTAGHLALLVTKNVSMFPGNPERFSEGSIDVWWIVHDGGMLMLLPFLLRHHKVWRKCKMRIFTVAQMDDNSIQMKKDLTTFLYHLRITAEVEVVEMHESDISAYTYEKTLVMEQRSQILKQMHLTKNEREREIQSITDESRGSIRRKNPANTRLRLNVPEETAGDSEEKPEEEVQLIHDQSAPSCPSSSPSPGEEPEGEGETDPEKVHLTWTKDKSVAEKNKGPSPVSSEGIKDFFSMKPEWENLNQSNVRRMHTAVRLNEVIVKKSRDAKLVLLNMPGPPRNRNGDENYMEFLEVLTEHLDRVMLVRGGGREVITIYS
KCC2 secondary: confirmation of human KCC2 transport modulators. shares compounds with KCC2 mod. HEK293-KCC2, thallium flux, FluoZin2 fluorescence; hits give high values. normalised thallium flux (F/F0 slope) at 10 µM. 3,700 tested, 15% active;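 active = thallium flux slope above the same plate's solvent-only control mean plus 3 SD; inconclusive = the two replicate wells disagree; inactive = no significant difference from solvent-only control wells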
KCC2 bumet counter: thallium flux despite bumetanide block in KCC2 cells, secondary assay 3; shares compounds with KCC2 mod; HEK293-KCC2 + bumetanide/ouabain, thallium flux FluoZin2; hits give high values; normalized thallium flux at 10 µM; 3,700 tested, 49% active;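 active = thallium entry rate above the same plate's blocked-transporter control wells by more than 3 SD; inconclusive = the two repeat wells disagree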;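 also: raw slope of fluorescence over initial fluorescence between 10 and 20 s after thallium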
KCC2 secondary2: KCC2 (human) modulation, second secondary assay; shares compounds with KCC2 mod; HEK293-KCC2, thallium flux FluoZin2 fluorescence; actives lie on both sides; F/F0 rise rate, 10–20 s post-thallium; normalized thallium flux at 10 µM; 3,700 tested, 23% active; AID 1715;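 active = thallium flux slope more than 3 SD above or below the plate's solvent-only control mean, mostly below; inconclusive = the two repeat wells disagreed; inactive = no significant shift from solvent-only controls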
HEK counter1: parental HEK flux effect, counter-screen; shares compounds with KCC2 mod; HEK293 parental cells, thallium flux FluoZin2, ouabain; baseline-ratio fluorescence slope, 10–20 s after thallium; thallium flux rate (normalised fluorescence) at 10 µM; 3,700 tested, 46% active;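 active = thallium flux rate significantly above the same plate's solvent-only control wells, beyond their mean plus 3 SD; inconclusive = the two replicate wells gave conflicting results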
KCC2 retest ouab: KCC2 (human) modulation, ouabain retest | 3,700 tested, 48% active | HEK293-KCC2, thallium flux FluoZin2 fluorescence; bidirectional: low = inhibitor, high = activator | AID 1717 | shares compounds with KCC2 mod | raw Tl+ flux slope (below DMSO = inhibition, above = activation) at 10 µM;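 active = thallium flux slope beyond 3 SD from same-plate DMSO control mean in most replicates, usually higher, sometimes lower; inconclusive = repeat tests gave conflicting results; inactive = no significant difference from controls in most replicates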;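 also: slope of initial-normalized fluorescence between seconds 10 and 20 after thallium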
HEK293 Tl flux2: counter-screen for KCC2 modulators: effect in parental HEK293 cells; thallium flux slope at 10 µM; thallium flux FluoZin-2 fluorescence slope; shares compounds with KCC2 mod; 3,700 tested, 33% active; AID 1718;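 active = thallium flux slope above the same plate's solvent-control mean plus 3 SD in both duplicate wells; inconclusive = duplicate wells that disagreed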;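 also: run without ouabain in cells lacking the KCC2 cotransporter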
A number is an active result.

O=C(N/N=C/c1ccc(OCc2ccccc2)cc1)c1cc[n+](Cc2ccccc2)cc1 was read as WT yeast gro inh inactive, b-catenin transl inactive, MT stabilizer inactive, KCC2 mod -3.45, KCC2 secondary inactive, KCC2 bumet counter inconclusive, KCC2 secondary2 0.0241, HEK counter1 inactive, KCC2 retest ouab inconclusive and HEK293 Tl flux2 inactive.
`CC(C)CCN1CCN(Cc2ccc(C#CCCO)cc2)CC1CCO` (stereo not given) gave WT yeast gro inh inactive, Pf gametocyte inactive, b-catenin transl inactive, MT stabilizer inactive, KCC2 mod 5.3, KCC2 secondary inactive, KCC2 bumet counter inactive, KCC2 secondary2 inactive, HEK counter1 inactive, KCC2 retest ouab inactive and HEK293 Tl flux2 inactive.
Cc1ccsc1/C=N/NC(=O)c1ccc([N+](=O)[O-])cc1 was read as WT yeast gro inh inactive, b-catenin transl inactive, MT stabilizer inactive, KCC2 mod 3.57, KCC2 secondary inactive, KCC2 bumet counter 0.0156, KCC2 secondary2 inactive, HEK counter1 0.0107, KCC2 retest ouab inactive and HEK293 Tl flux2 0.0134.
CN(C)c1cc(-c2ccc([N+](=O)[O-])cc2)oc(=O)c1Cl was read as Pf gametocyte inactive, b-catenin transl inactive and KCC2 mod inactive.
Screening CC(C)N(Cc1nc(-c2ccccc2)no1)C(=O)CN(C)S(=O)(=O)c1ccc(Br)cc1 returned WT yeast gro inh inactive, Pf gametocyte inactive, b-catenin transl inactive, MT stabilizer inactive, KCC2 mod inactive, KCC2 secondary inactive, KCC2 bumet counter inactive, KCC2 secondary2 inactive, HEK counter1 inactive, KCC2 retest ouab inactive and HEK293 Tl flux2 inactive.
`Cc1ccc(CSc2nc3sc(C)c(C)c3c(=O)n2Cc2ccco2)cc1` gave WT yeast gro inh inactive, Pf gametocyte inactive, b-catenin transl inactive, MT stabilizer inactive, KCC2 mod 9.4, KCC2 secondary inactive, KCC2 bumet counter 0.019, KCC2 secondary2 0.039, HEK counter1 0.024, KCC2 retest ouab 0.031 and HEK293 Tl flux2 0.023.
`O=C(Nc1cccc2ccccc12)N1CCN(c2ncccn2)CC1` gave WT yeast gro inh inactive, Pf gametocyte inactive, b-catenin transl inactive, MT stabilizer inactive, KCC2 mod -4.06, KCC2 secondary inactive, KCC2 bumet counter inconclusive, KCC2 secondary2 inactive, HEK counter1 inactive, KCC2 retest ouab inactive and HEK293 Tl flux2 inactive.
Screening CN(C(=O)CSc1ncnc2scc(-c3ccccc3)c12)C1CCS(=O)(=O)C1 (stereo not given) returned WT yeast gro inh inactive, b-catenin transl inactive, MT stabilizer inactive and KCC2 mod inactive.
Cc1noc(C)c1CSCC(=O)OCC(=O)NC1CCCCC1 was read as WT yeast gro inh inactive, Pf gametocyte inactive, b-catenin transl inactive, MT stabilizer inactive, KCC2 secondary inactive, KCC2 bumet counter inconclusive, KCC2 secondary2 inactive, HEK counter1 inactive, KCC2 retest ouab inactive and HEK293 Tl flux2 inactive.
Screening O=C(CCC(=O)OCC(F)(F)C(F)F)Nc1ccc(F)cc1F returned WT yeast gro inh inactive, Pf gametocyte inactive, b-catenin transl inactive, MT stabilizer inactive and KCC2 mod inactive.
Screening O=C(N/N=C/c1ccc2cccc(OCc3ccccc3)c2n1)c1ccc(Cl)cc1 returned WT yeast gro inh inactive, Pf gametocyte inactive, b-catenin transl inactive, MT stabilizer inactive, KCC2 mod 4.9, KCC2 secondary 0.0224, KCC2 bumet counter 0.0482, KCC2 secondary2 inactive, HEK counter1 0.014, KCC2 retest ouab 0.0247 and HEK293 Tl flux2 inconclusive.
Screening CS/C(=C/[N+](=O)[O-])Nc1cccc2c1C(C)CC2(C)C (stereo not given) returned WT yeast gro inh inactive, b-catenin transl inactive, MT stabilizer inactive, KCC2 mod -5.09, KCC2 secondary inactive, KCC2 bumet counter inconclusive, KCC2 secondary2 inactive, HEK counter1 inactive, KCC2 retest ouab 0.014 and HEK293 Tl flux2 inactive.
`COC(=O)c1cc(CN2CCN(c3ccccc3C)CC2)ccc1O` gave WT yeast gro inh inactive, b-catenin transl inactive and MT stabilizer inactive.
For CC(c1ccco1)N(C(=O)c1ccccc1NS(=O)(=O)c1cccc([N+](=O)[O-])c1)c1ccccn1 (stereo not given) the results were WT yeast gro inh inactive, b-catenin transl inactive, MT stabilizer inactive and KCC2 mod inactive.
CCn1ncc(Br)c1C(=O)Nc1ccc(C(=O)OC(C)C)cc1 was read as WT yeast gro inh inactive, b-catenin transl inactive, MT stabilizer inactive, KCC2 mod 5.25, KCC2 secondary inactive, KCC2 bumet counter inactive, KCC2 secondary2 inactive, HEK counter1 inactive, KCC2 retest ouab inactive and HEK293 Tl flux2 inactive.
Screening O=C(O)c1cccc(-c2ccc3c(c2)OCO3)c1 returned Pf gametocyte inactive.
CCOc1ccc2nc(SC3CC(=O)N(c4ccc(OC)cc4OC)C3=O)sc2c1 (stereo not given) was read as WT yeast gro inh inactive, Pf gametocyte inactive, b-catenin transl inactive, MT stabilizer inactive, KCC2 mod 5.8, KCC2 secondary inactive, KCC2 bumet counter 0.013, KCC2 secondary2 inactive, HEK counter1 0.014, KCC2 retest ouab inconclusive and HEK293 Tl flux2 0.017.
For c1ccc(OCc2nn3c(Cn4nnc5ccccc54)nnc3s2)cc1 the results were WT yeast gro inh inactive, Pf gametocyte inactive, MT stabilizer inactive, KCC2 mod -2.56, KCC2 secondary inactive, KCC2 bumet counter inactive, KCC2 secondary2 inactive, HEK counter1 inactive, KCC2 retest ouab 0.0152 and HEK293 Tl flux2 inactive.
Cc1cc2c(cc1C)NC(c1nc3ccccc3[nH]1)C1=C(CC(C)(C)CC1=O)N2 (stereo not given) was read as WT yeast gro inh inactive, b-catenin transl inactive, MT stabilizer inactive, KCC2 mod -3.76, KCC2 secondary inactive, KCC2 bumet counter inactive, KCC2 secondary2 inactive, HEK counter1 inactive, KCC2 retest ouab inactive and HEK293 Tl flux2 inactive.
Screening Cc1nn(C)cc1C(=O)Nc1cc(Oc2ccc(Cl)cc2)cc([N+](=O)[O-])c1 returned WT yeast gro inh inactive, b-catenin transl inactive, MT stabilizer inactive and KCC2 mod inactive.
Screening C#CCN1C(=O)S/C(=C/C=C/c2ccc(N(C)C)cc2)C1=O returned WT yeast gro inh inactive, b-catenin transl inactive, MT stabilizer inactive and KCC2 mod inactive.
CCOC(=O)c1cc(C#N)c(NCc2ccccc2)nc1C was read as WT yeast gro inh inactive, b-catenin transl inactive, MT stabilizer inactive and KCC2 mod inactive.
Cc1cc(C)n(CC(=O)c2ccccc2)c(=O)c1C#N was read as WT yeast gro inh inactive, b-catenin transl inactive, MT stabilizer inactive, KCC2 mod inactive, KCC2 secondary inactive, KCC2 bumet counter inactive, KCC2 secondary2 inactive, HEK counter1 inactive, KCC2 retest ouab inactive and HEK293 Tl flux2 inactive.

Bioassay records (PubChem)
